Results filed as inconclusive are left out. Calls of active or inactive are those of the source.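 Rule for the calls: active = signal falls, and half-maximal potency stays within ten times the top tested dose in every run; inconclusive = runs disagree, or a flat partial drop, or a poor fit; inactive = inactive every run, flat, wrong way or too weak.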

Consider 53 compounds from PubChem BioAssay AID504450 (Broad Institute, 2011).

System in one assay: not listed separately
In words: cytotoxicity in HMLE_sh_eGFP control cells, dose response, counter-screen for breast cancer stem cell project, cell-based, luminescence, powder samples, set 4 (AID 504450). As to conditions: HMLE_sh_eGFP viability, CellTiter-Glo luminescence, 72 h; at 30 µM (top of the series). The gist of the method: (§1)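 Material: HMLE breast epithelial cells expressing shRNA against eGFP (counterscreen line). Amount: 2000 cells/well. Compound dosing: 100 nL pinned compound. Incubation: compound exposure about 70-74 h at 37 °C, 5% CO2. Signal: CellTiter-Glo ATP luminescence, reagent diluted 1:3 in PBS, 12 min incubation. Benchmarks: DMSO neutral, puromycin positive.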
Background: Counterscreens check selectivity or assay interference.
As to `O=C(N/N=C/c1ccn[nH]1)c1cc2ccccc2o1`, the activity change, negative = viability loss is 16.4% (inactive).

In the case of `O=C(/C=C/c1ccc(C(F)(F)F)cc1)NC1=NCCS1`, the activity change, negative = viability loss was 11.7% (inactive).

On to `COc1ccccc1OCC(=O)N/N=C/c1ccc[nH]1`, for which the activity change, negative = viability loss was 14.8% (inactive).

`CC(C)c1ccc(/C=C/C(=O)Nc2ncc[nH]2)cc1`: the activity change, negative = viability loss was -18.2% (inactive).

In the case of `COc1cccc(/C=C/C(=O)NC2=NCCS2)c1`, the activity change, negative = viability loss was 1.9% (inactive).

As to `O=C(/C=C/c1ccc(Cl)cc1)NC1=NCCS1`, the activity change, negative = viability loss was -4.58% (inactive).

Consider `Cc1cccc(C)c1OCC(=O)N/N=C/c1ccc[nH]1`, for which the activity change, negative = viability loss was 8.5% (inactive).

Take `Cn1ccnc1NC(=O)c1ccc(COc2ccccc2)o1`: the activity change, negative = viability loss is -18.4% (inactive).

Consider `Cc1csc(NC(=O)c2ccc(CO)o2)n1`, for which the activity change, negative = viability loss was 13.5% (inactive).

In the case of `O=C(NC1=NCCS1)/C(F)=C/c1ccccc1`, the activity change, negative = viability loss is 13.9% (inactive).

With `O=S(=O)(/C=C/c1ccccc1)NC1=NCCS1`, the activity change, negative = viability loss was 19.6% (inactive).

Take `O=C(COc1ccc(Cl)cc1Cl)N/N=C/c1ccn[nH]1`: the activity change, negative = viability loss is 6.79% (inactive).

With `O=C(COc1c(Cl)cc(Cl)cc1Cl)N/N=C/c1ccn[nH]1`, the activity change, negative = viability loss is 0.468% (inactive).

With `O=C(Nc1nccs1)c1ccc(COc2ccccc2)o1`, the activity change, negative = viability loss was 5.29% (inactive).

Regarding `O=C(N/N=C/c1ccc[nH]1)C1CC1c1ccccc1` (stereo not drawn), the activity change, negative = viability loss was -2.24% (inactive).

In the case of `C/C(=C\c1ccccc1)C(=O)NC1=NCCS1`, the activity change, negative = viability loss is 12% (inactive).

With `Cc1ccc(C)c(OCC(=O)N/N=C/c2ccc[nH]2)c1`, the activity change, negative = viability loss is -10.1% (inactive).

On to `O=C(c1ccc(COc2ccccc2)o1)N1CCOCC1`, for which the activity change, negative = viability loss is 5.39% (inactive).

Turning to `O=C(NC1=NCCS1)C1CC1c1ccccc1` (stereo not drawn), the activity change, negative = viability loss is 7.45% (inactive).

For the next assay, the system named is HMLE_sh_eGFP viability, CellTiter-Glo luminescence, 72 h. The description is as above.
Details: not given
Summed up:
as §1
Consider `Cc1csc(NC(=O)c2ccc(COc3ccccc3C(F)(F)F)o2)n1`, for which the AC50 (as a rule, the concentration giving half of the maximal activity seen) was 0.057 µM.

Take `CC(C)c1ccc(/C=C/C(=O)N(C)Cc2ccccc2)cc1`: the half-maximal activity concentration (AC50) is 9.01 µM.

In the case of `CC(C)(C)c1ccc(C2CC2C(=O)N/N=C/c2ccc[nH]2)cc1` (stereo not drawn), the half-maximal activity concentration (AC50) was 2.14 µM.

On to `CC(C)c1ccc(/C=C/C(=O)Nc2ccccn2)cc1`, for which the AC50 is 14.8 µM.

Consider `O=C(N/N=C/c1ccc[nH]1)C1COc2cc3ccccc3cc2O1` (stereo not drawn), for which the AC50 was 18.9 µM.

For `Cc1csc(NC(=O)c2ccc(COc3ccccc3Cl)o2)n1`, the AC50 was 0.163 µM.

`Cc1csc(NC(=O)c2ccc(COc3ccc(C(F)(F)F)cc3)o2)n1`: the AC50 is 2.92 µM.

For the compound `CC(C)c1ccc(/C=C/C(=O)NCc2ccccc2)cc1`, the AC50 is 13.2 µM.

On to `Cc1csc(NC(=O)c2ccc(COc3cccc(F)c3)o2)n1`, for which the AC50 is 21.5 µM.

Regarding `CC(C)(C)c1ccc(/C=C/C(=O)NC2=NCCS2)cc1`, the half-maximal activity concentration (AC50) was 20.6 µM.

Consider `Cc1csc(NC(=O)c2ccc(COc3ccc(OC(F)(F)F)cc3)o2)n1`, for which the AC50 is 13.2 µM.

With `Cc1csc(NC(=O)c2ccc(COc3ccccc3C#N)o2)n1`, the AC50 was 3.69 µM.

As for `Cc1csc(NC(=O)c2ccc(COc3cccc(C#N)c3)o2)n1`, the AC50 was 15.4 µM.

In the case of `Cc1csc(NC(=O)c2ccc(COc3ccccc3F)o2)n1`, the AC50 is 0.151 µM.

For `Cc1csc(NC(=O)c2ccc(COc3cccc(OC(F)(F)F)c3)o2)n1`, the AC50 was 4.4 µM.

Take `O=C(COc1ccc2c(c1)OCO2)N/N=C/c1ccc[nH]1`: the AC50 is 20.9 µM.

As for `CC[C@@H](C(=O)O)C1CC[C@H](C)C([C@@H](C)[C@H](O)[C@H](C)C(=O)[C@H](CC)C2O[C@]3(C=C[C@@H](O)[C@]4(CC[C@@](C)(C5CC[C@](O)(CC)[C@H](C)O5)O4)O3)[C@H](C)C[C@@H]2C)O1` (stereo partly drawn), the AC50 is 0.007 µM.

For `Cc1csc(NC(=O)c2ccc(COc3cccc(Cl)c3)o2)n1`, the AC50 is 6.6 µM.

In the case of `O=C(Nc1nc2cccc(Cl)c2s1)c1ccc(COc2ccccc2)o1`, the AC50 is 9.36 µM.

As to `O=C(Nc1ccccn1)c1ccc(COc2ccccc2)o1`, the AC50 was 29.7 µM.

Take `CC(C)c1ccc(/C=C/C(=O)Nc2nccn2C)cc1`: the AC50 is 5.97 µM.

Consider `CC(C)c1ccc(/C=C/C(=O)Nc2nncs2)cc1`, for which the AC50 is 9.97 µM.

For `O=C(CSc1cc(Cl)ccc1Cl)N/N=C/c1ccc[nH]1`, the AC50 was 18 µM.

In the case of `O=C(/C=C/c1cccc(Cl)c1)NC1=NCCS1`, the half-maximal activity concentration (AC50) was 21.5 µM.

`O=C(COc1ccc(Cl)cc1Br)N/N=C/c1ccc[nH]1`: the AC50 was 20.9 µM.

For the compound `O=C(COc1ccc2ccccc2c1Br)N/N=C/c1ccc[nH]1`, the AC50 is 3.03 µM.

As for `CC(C)c1ccc(/C=C/C(=O)Nc2nccs2)cc1`, the AC50 was 7.26 µM.

As to `Cc1csc(NC(=O)c2ccc(COc3ccc(F)cc3)o2)n1`, the half-maximal activity concentration (AC50) is 28.5 µM.

For `COc1cccc(OCc2ccc(C(=O)Nc3nc(C)cs3)o2)c1`, the concentration at half-maximal activity (AC50) was 1.59 µM.

In the case of `COc1ccccc1OCc1ccc(C(=O)Nc2nc(C)cs2)o1`, the half-maximal activity concentration (AC50) is 8.54 µM.

Regarding `Cc1csc(NC(=O)c2ccc(COc3ccccc3OC(F)(F)F)o2)n1`, the AC50 is 0.38 µM.

As for `Cc1csc(NC(=O)c2ccc(COc3cccc(C(F)(F)F)c3)o2)n1`, the AC50 is 23.5 µM.

In the case of `Cc1csc(NC(=O)c2ccc(COc3ccc(C#N)cc3)o2)n1`, the AC50 is 12.7 µM.

For `Cc1csc(NC(=O)c2ccc(COc3ccc(Cl)cc3)o2)n1`, the AC50 was 13 µM.
